Measured values: ChEMBL document CHEMBL3758114, “Design, synthesis and biological evaluation of N-phenylquinazolin-4-amine hybrids as dual inhibitors of VEGFR-2 and HDAC” (Eur J Med Chem, 2016)

Assays:
[1] = molecular target: Vascular endothelial growth factor receptor 2 (Homo sapiens, UniProt P35968); assay: Inhibition of VEGFR2 (unknown origin) preincubated for 5 mins followed by addition of ATP/gastrin precursor(Tyr87) biotinylated peptide cocktail incubated for 30 mins by ELISA
Procedure, shortened: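 The kit enzyme, 100 ng VEGFR-2 in reaction cocktail, was preincubated with compound dilutions for 5 min at room temperature. The 30 min reaction ran at room temperature and was stopped with EDTA (50 mM, pH 8). Biotinylated peptide was captured on streptavidin wells for 60 min. Phospho-Tyr was detected with anti-pTyr-100 mAb, then HRP anti-mouse IgG, then TMB, read at 450 nm.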

MCF7 = assay: Antiproliferative activity against human MCF7 cells after 48 hrs by MTT assay; type: functional, cell-based; details: MCF7, 48 h
Histone deacetylase = assay: Inhibition of HDAC in human HeLa cell nuclear extracts preincubated for 15 mins followed by addition of Fluor de Lys as substrate for 1 hr by fluorometric assay; type: cell-based
Histone deacetylase 1 = Histone deacetylase 1 (Homo sapiens, UniProt Q13547); assay: Inhibition of HDAC1 (unknown origin) preincubated for 15 mins followed by addition of Fluor de Lys as substrate for 1 hr by fluorometric assay
Chain of Histone deacetylase 1 (Q13547 whole entry, canonical isoform): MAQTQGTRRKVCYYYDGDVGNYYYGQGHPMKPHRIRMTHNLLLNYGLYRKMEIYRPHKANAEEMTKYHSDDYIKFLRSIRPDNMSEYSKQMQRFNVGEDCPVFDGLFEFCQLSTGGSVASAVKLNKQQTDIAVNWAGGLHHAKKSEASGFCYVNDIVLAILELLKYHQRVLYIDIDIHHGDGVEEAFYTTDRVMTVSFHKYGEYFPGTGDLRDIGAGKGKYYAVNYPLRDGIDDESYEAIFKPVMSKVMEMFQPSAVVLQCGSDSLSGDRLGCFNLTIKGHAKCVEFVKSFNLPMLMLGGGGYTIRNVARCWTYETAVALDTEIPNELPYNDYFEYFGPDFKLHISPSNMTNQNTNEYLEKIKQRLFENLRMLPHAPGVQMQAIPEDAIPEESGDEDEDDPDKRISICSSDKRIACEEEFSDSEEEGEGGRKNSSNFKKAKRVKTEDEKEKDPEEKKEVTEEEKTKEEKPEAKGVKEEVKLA
Procedure, shortened: (§1)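 Each isolated HDAC isoform was incubated with compound at a range of concentrations for 15 min at room temperature. The reaction was then started with Fluor de Lys substrate and run for 1 h at room temperature. Developer was added to stop it. Fluorescence was read at excitation 355 nm and emission 460 nm. The assay was run three independent times.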

Histone deacetylase 2 = Histone deacetylase 2 (Homo sapiens, UniProt Q92769); assay: Inhibition of HDAC2 (unknown origin) preincubated for 15 mins followed by addition of Fluor de Lys as substrate for 1 hr by fluorometric assay; procedure, shortened: as §1
Chain of Histone deacetylase 2 (Q92769 whole entry): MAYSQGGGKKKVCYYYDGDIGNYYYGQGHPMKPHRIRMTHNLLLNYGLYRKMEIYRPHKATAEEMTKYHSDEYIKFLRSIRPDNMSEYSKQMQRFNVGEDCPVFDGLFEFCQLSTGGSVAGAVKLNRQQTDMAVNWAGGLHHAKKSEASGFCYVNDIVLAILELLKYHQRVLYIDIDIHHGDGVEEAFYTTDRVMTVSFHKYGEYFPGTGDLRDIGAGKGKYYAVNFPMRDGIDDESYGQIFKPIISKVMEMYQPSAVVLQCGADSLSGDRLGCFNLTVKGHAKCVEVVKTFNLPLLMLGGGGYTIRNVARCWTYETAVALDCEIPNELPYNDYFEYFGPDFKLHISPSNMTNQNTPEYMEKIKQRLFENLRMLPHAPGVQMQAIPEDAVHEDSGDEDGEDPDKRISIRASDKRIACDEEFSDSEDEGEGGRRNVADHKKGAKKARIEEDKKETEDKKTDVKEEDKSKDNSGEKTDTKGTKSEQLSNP

[2] = molecular target: T1, Protein deacetylase HDAC6 (Homo sapiens, UniProt Q9UBN7); assay: Inhibition of HDAC6 (unknown origin) preincubated for 15 mins followed by addition of Fluor de Lys as substrate for 1 hr by fluorometric assay; procedure, shortened: as §1
T1 sequence (Q9UBN7 whole entry): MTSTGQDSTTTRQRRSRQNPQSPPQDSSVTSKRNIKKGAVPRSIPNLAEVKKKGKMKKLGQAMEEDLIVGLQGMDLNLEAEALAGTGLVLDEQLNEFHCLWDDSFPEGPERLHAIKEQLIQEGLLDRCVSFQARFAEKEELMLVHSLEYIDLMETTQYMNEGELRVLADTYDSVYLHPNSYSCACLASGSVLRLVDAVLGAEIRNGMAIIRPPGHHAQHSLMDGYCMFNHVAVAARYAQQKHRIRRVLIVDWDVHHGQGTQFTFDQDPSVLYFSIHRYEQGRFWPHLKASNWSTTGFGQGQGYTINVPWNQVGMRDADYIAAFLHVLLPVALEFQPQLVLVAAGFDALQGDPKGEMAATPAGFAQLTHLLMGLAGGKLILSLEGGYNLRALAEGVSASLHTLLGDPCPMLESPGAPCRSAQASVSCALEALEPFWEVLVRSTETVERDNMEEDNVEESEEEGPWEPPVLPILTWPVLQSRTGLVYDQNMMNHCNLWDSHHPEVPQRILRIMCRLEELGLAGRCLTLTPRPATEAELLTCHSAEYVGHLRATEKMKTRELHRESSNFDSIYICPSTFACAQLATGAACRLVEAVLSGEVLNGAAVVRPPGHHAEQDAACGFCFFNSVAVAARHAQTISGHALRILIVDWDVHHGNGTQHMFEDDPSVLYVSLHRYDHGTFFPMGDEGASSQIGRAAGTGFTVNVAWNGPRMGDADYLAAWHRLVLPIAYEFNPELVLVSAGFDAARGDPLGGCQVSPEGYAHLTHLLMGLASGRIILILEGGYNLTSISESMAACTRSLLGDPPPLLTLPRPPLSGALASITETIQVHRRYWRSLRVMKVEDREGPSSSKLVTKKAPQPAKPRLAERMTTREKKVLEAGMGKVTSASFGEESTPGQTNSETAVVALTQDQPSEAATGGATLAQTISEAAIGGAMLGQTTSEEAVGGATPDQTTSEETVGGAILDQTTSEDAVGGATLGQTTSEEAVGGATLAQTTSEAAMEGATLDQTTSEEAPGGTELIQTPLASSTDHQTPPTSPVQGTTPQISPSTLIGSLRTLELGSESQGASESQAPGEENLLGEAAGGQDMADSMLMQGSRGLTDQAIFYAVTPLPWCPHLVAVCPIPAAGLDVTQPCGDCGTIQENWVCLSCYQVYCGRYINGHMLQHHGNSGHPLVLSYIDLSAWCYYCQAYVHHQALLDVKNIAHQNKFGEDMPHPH

Histone deacetylase 8 = molecular target: T2, Histone deacetylase 8 (Homo sapiens, UniProt Q9BY41); assay: Inhibition of HDAC8 (unknown origin) preincubated for 15 mins followed by addition of Fluor de Lys as substrate for 1 hr by fluorometric assay; procedure, shortened: as §1
T2 sequence (Q9BY41 whole entry): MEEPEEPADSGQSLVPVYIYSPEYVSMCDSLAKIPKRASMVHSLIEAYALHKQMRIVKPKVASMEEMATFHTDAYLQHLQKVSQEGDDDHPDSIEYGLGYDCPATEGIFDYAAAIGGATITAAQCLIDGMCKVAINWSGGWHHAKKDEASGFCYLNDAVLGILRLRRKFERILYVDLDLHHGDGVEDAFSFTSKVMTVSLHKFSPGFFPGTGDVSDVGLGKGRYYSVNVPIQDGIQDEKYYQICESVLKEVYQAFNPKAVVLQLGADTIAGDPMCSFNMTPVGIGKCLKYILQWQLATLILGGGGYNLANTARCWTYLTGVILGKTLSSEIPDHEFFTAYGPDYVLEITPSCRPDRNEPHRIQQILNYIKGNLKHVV

Chain of Vascular endothelial growth factor receptor 2 (P35968 whole entry): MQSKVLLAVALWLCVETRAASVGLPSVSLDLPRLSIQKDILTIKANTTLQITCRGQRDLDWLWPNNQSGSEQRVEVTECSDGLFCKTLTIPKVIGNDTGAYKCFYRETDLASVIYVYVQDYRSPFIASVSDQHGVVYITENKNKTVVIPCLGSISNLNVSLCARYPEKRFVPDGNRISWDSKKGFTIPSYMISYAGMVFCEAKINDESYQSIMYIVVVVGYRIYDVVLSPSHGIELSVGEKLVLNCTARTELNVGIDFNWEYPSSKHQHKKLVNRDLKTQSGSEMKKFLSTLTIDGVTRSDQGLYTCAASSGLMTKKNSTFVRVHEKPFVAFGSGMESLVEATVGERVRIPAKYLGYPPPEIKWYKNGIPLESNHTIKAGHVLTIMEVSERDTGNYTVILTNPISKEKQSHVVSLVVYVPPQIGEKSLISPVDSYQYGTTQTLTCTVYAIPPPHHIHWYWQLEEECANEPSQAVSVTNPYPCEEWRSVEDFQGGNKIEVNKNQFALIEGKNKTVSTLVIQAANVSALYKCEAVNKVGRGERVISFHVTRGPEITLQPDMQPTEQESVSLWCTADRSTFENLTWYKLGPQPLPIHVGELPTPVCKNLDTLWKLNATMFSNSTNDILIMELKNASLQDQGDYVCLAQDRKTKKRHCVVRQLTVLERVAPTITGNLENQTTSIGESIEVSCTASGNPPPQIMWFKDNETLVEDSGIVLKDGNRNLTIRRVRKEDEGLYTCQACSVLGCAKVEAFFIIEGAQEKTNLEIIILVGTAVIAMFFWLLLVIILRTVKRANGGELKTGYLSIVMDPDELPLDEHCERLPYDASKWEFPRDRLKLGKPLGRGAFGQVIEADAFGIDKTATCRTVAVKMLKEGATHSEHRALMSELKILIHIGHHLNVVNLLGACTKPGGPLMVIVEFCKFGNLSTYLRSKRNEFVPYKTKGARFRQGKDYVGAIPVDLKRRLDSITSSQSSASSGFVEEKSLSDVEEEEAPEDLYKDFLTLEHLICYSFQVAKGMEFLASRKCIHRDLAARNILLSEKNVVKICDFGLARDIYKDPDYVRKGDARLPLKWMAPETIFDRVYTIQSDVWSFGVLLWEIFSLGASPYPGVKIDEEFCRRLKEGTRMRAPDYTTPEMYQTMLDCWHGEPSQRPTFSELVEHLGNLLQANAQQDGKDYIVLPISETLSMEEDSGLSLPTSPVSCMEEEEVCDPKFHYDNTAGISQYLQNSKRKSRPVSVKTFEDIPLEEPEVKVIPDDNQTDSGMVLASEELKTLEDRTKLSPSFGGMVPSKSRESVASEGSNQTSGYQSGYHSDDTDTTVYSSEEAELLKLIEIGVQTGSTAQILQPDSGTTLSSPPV

COc1cc2ncnc(Nc3ccccc3Br)c2cc1OCCCCCCC(=O)NO
IC50 [1]: > 10000 nM | IC50 (MCF7): 2600 nM | IC50 (Histone deacetylase): 8.8 nM

COc1cc2ncnc(Nc3ccc(F)cc3)c2cc1OCCCCCC(=O)NO
IC50 [1]: 524 nM | IC50 (MCF7): 18000 nM | IC50 (Histone deacetylase): 29 nM

COc1cc2ncnc(Nc3ccccc3F)c2cc1OCCCCCCC(=O)NO
IC50 [1]: 754 nM | IC50 (MCF7): 15000 nM | IC50 (Histone deacetylase): 32 nM

O=C(CCCCCCC(=O)Nc1ccccc1)NO [VORINOSTAT]
IC50 [1]: > 10000 nM

COc1cc2ncnc(Nc3ccc(Cl)cc3)c2cc1OCCCCCC(=O)NO
IC50 [1]: 313 nM | IC50 (MCF7): 4000 nM | IC50 (Histone deacetylase): 11 nM

COc1cc2ncnc(Nc3ccc(Br)cc3)c2cc1OCCCCCC(=O)NO
IC50 [1]: 153 nM | IC50 (MCF7): 3500 nM | IC50 (Histone deacetylase): 12 nM

COc1cc2ncnc(Nc3ccccc3F)c2cc1OCCCCC(=O)NO
IC50 [1]: 840 nM | IC50 (MCF7): > 100000 nM | IC50 (Histone deacetylase): 554 nM

COc1cc2ncnc(Nc3ccc(Cl)cc3)c2cc1OCCCCCCC(=O)NO
IC50 [1]: 215 nM | IC50 (MCF7): 1700 nM | IC50 (Histone deacetylase): 3.2 nM

COc1cc2ncnc(Nc3ccccc3Cl)c2cc1OCCCCCCC(=O)NO
IC50 [1]: 364 nM | IC50 (MCF7): 7800 nM | IC50 (Histone deacetylase): 18 nM

COc1cc2ncnc(Nc3ccccc3Br)c2cc1OCCCCCC(=O)NO
IC50 [1]: > 10000 nM | IC50 (MCF7): 17000 nM | IC50 (Histone deacetylase): 31 nM

COc1cc2ncnc(Nc3ccccc3F)c2cc1OCCCC(=O)NO
IC50 [1]: 865 nM | IC50 (MCF7): > 100000 nM | IC50 (Histone deacetylase): 673 nM

COc1cc2ncnc(Nc3ccccc3Br)c2cc1OCCCCC(=O)NO
IC50 [1]: > 10000 nM | IC50 (MCF7): 33000 nM | IC50 (Histone deacetylase): 74 nM

COc1cc2ncnc(Nc3ccccc3Cl)c2cc1OCCCCCC(=O)NO
IC50 [1]: 685 nM | IC50 (MCF7): 15000 nM | IC50 (Histone deacetylase): 29 nM

COc1cc2ncnc(Nc3ccccc3Cl)c2cc1OCCCC(=O)NO
IC50 [1]: 857 nM | IC50 (MCF7): > 100000 nM | IC50 (Histone deacetylase): 1255 nM

COc1cc2ncnc(Nc3ccc(Cl)cc3)c2cc1OCCCC(=O)NO
IC50 [1]: 182 nM | IC50 (MCF7): 85000 nM | IC50 (Histone deacetylase): 698 nM

COc1cc2ncnc(Nc3ccccc3Cl)c2cc1OCCCCC(=O)NO
IC50 [1]: 832 nM | IC50 (MCF7): 78000 nM | IC50 (Histone deacetylase): 128 nM

COc1cc2ncnc(Nc3ccc(F)cc3)c2cc1OCCCCCCC(=O)NO
IC50 [1]: 270 nM | IC50 (MCF7): 2400 nM | IC50 (Histone deacetylase): 8.5 nM

COc1cc2ncnc(Nc3ccccc3F)c2cc1OCCCCCC(=O)NO
IC50 [1]: 918 nM | IC50 (MCF7): 84000 nM | IC50 (Histone deacetylase): 145 nM

COc1cc2ncnc(Nc3ccc(Br)cc3)c2cc1OCCCCCCC(=O)NO
IC50 [1]: 74 nM | IC50 (MCF7): 850 nM | IC50 (Histone deacetylase): 2.2 nM | IC50 (Histone deacetylase 1): 1.8 nM | IC50 (Histone deacetylase 2): 3.3 nM | IC50 [2]: 16.4 nM | IC50 (Histone deacetylase 8): 4.6 nM

COc1cc2ncnc(Nc3ccc(Br)cc3)c2cc1OCCCCC(=O)NO
IC50 [1]: 59 nM | IC50 (MCF7): 36000 nM | IC50 (Histone deacetylase): 68 nM

COc1cc2ncnc(Nc3ccccc3Br)c2cc1OCCCC(=O)NO
IC50 (Histone deacetylase): 840 nM

COc1cc2ncnc(Nc3ccc(Cl)cc3)c2cc1OCCCCC(=O)NO
IC50 [1]: 220 nM | IC50 (MCF7): 61000 nM | IC50 (Histone deacetylase): 132 nM

COc1cc2ncnc(Nc3ccc(Br)cc3)c2cc1OCCCC(=O)NO
IC50 [1]: 98 nM | IC50 (MCF7): 52000 nM | IC50 (Histone deacetylase): 545 nM

COc1cc2ncnc(Nc3ccc(F)cc3)c2cc1OCCCC(=O)NO
IC50 [1]: 376 nM | IC50 (MCF7): > 100000 nM | IC50 (Histone deacetylase): 1340 nM

COc1cc2ncnc(Nc3ccc(F)cc3)c2cc1OCCCCC(=O)NO
IC50 [1]: 455 nM | IC50 (MCF7): 74000 nM | IC50 (Histone deacetylase): 139 nM
